According to ChEMBL document CHEMBL5058577, “EUbOPEN Chemogenomics Library 2 (Multiplex)” (2022):

Tested on: Fibroblast
Assay: Multiplex assay against human fibroblast
Type: toxicity, cell-based
Outline: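 Imaging took place on a CQ1 microscope at 37°C and 5% CO2 once compound had been added to live cells stained at seeding with Hoechst33342, BioTracker Green Microtubule Cytoskeleton Dye, MitoTracker Red and Annexin V Alexa Fluor 680. CellPathfinder machine-learning gating classed cells as Hoechst high-intensity objects or normal cells, classed normal cells as having healthy, pyknosed or fragmented nuclei, and classed pyknosed cells as mitotic or apoptotic. Tubulin, mitochondrial-mass and membrane-permeability phenotypes are per cents of the healthy-nucleus cells.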

[1] = 12 h, 1 µM, compound concentration 1 uM, replicate 1
[2] = 12 h, 1 µM, compound concentration 1 uM, replicate 2
[3] = 12 h, 10 µM, compound concentration 10 uM, replicate 1
[4] = 12 h, 10 µM, compound concentration 10 uM, replicate 2
[5] = 24 h, 1 µM, compound concentration 1 uM, replicate 1
[6] = 24 h, 1 µM, compound concentration 1 uM, replicate 2
[7] = 24 h, 10 µM, compound concentration 10 uM, replicate 1
[8] = 24 h, 10 µM, compound concentration 10 uM, replicate 2
[9] = 48 h, 1 µM, compound concentration 1 uM, replicate 1
[10] = 48 h, 1 µM, compound concentration 1 uM, replicate 2
[11] = 48 h, 10 µM, compound concentration 10 uM, replicate 1
[12] = 48 h, 10 µM, compound concentration 10 uM, replicate 2

## Oc1c(CN2CCN(c3ccccn3)CC2)cc(Cl)c2cccnc12
[1]
  Population Apoptotic (%): 73%
  Population Fragmented Nuclei (%): 17%
  Population Healthy Nuclei (%): 68%
  Population Hoechst High Intensity Objects (%): 4%
  Population Membrane Permeable-Phenotype (%): 1%
  Population Mitochondria Different-Phenotype (%): 0%
  Population Mitotic Cells (%): 26%
  Population Normal (%): 95%
  Population Pyknosed Nuclei (%): 14%
  Population Tubulin-Different-Phenotype (%): 27%
  Total Cell Count: 168
[2]
  Population Apoptotic (%): 57%
  Population Fragmented Nuclei (%): 27%
  Population Healthy Nuclei (%): 54%
  Population Hoechst High Intensity Objects (%): 5%
  Population Membrane Permeable-Phenotype (%): 8%
  Population Mitochondria Different-Phenotype (%): 6%
  Population Mitotic Cells (%): 42%
  Population Normal (%): 94%
  Population Pyknosed Nuclei (%): 18%
  Population Tubulin-Different-Phenotype (%): 43%
  Total Cell Count: 152
[3]
  Population Apoptotic (%): 41%
  Population Fragmented Nuclei (%): 17%
  Population Healthy Nuclei (%): 54%
  Population Hoechst High Intensity Objects (%): 5%
  Population Membrane Permeable-Phenotype (%): 0%
  Population Mitochondria Different-Phenotype (%): 25%
  Population Mitotic Cells (%): 58%
  Population Normal (%): 94%
  Population Pyknosed Nuclei (%): 27%
  Population Tubulin-Different-Phenotype (%): 67%
  Total Cell Count: 130
[4]
  Population Apoptotic (%): 33%
  Population Fragmented Nuclei (%): 25%
  Population Healthy Nuclei (%): 58%
  Population Hoechst High Intensity Objects (%): 2%
  Population Membrane Permeable-Phenotype (%): 2%
  Population Mitochondria Different-Phenotype (%): 9%
  Population Mitotic Cells (%): 66%
  Population Normal (%): 97%
  Population Pyknosed Nuclei (%): 16%
  Population Tubulin-Different-Phenotype (%): 62%
  Total Cell Count: 131
[5]
  Population Apoptotic (%): 50%
  Population Fragmented Nuclei (%): 19%
  Population Healthy Nuclei (%): 67%
  Population Hoechst High Intensity Objects (%): 3%
  Population Membrane Permeable-Phenotype (%): 0%
  Population Mitochondria Different-Phenotype (%): 3%
  Population Mitotic Cells (%): 50%
  Population Normal (%): 96%
  Population Pyknosed Nuclei (%): 13%
  Population Tubulin-Different-Phenotype (%): 30%
  Total Cell Count: 174
[6]
  Population Apoptotic (%): 45%
  Population Fragmented Nuclei (%): 29%
  Population Healthy Nuclei (%): 56%
  Population Hoechst High Intensity Objects (%): 5%
  Population Membrane Permeable-Phenotype (%): 8%
  Population Mitochondria Different-Phenotype (%): 7%
  Population Mitotic Cells (%): 55%
  Population Normal (%): 94%
  Population Tubulin-Different-Phenotype (%): 47%
  Total Cell Count: 153
[7]
  Population Apoptotic (%): 89%
  Population Fragmented Nuclei (%): 26%
  Population Healthy Nuclei (%): 46%
  Population Hoechst High Intensity Objects (%): 0%
  Population Membrane Permeable-Phenotype (%): 1%
  Population Mitochondria Different-Phenotype (%): 15%
  Population Mitotic Cells (%): 10%
  Population Normal (%): 100%
  Population Pyknosed Nuclei (%): 27%
  Population Tubulin-Different-Phenotype (%): 57%
  Total Cell Count: 139
[8]
  Population Apoptotic (%): 56%
  Population Fragmented Nuclei (%): 35%
  Population Healthy Nuclei (%): 41%
  Population Hoechst High Intensity Objects (%): 2%
  Population Mitochondria Different-Phenotype (%): 11%
  Population Mitotic Cells (%): 43%
  Population Normal (%): 97%
  Population Pyknosed Nuclei (%): 22%
  Population Tubulin-Different-Phenotype (%): 68%
  Total Cell Count: 134
[9]
  Population Apoptotic (%): 54%
  Population Fragmented Nuclei (%): 17%
  Population Healthy Nuclei (%): 67%
  Population Hoechst High Intensity Objects (%): 5%
  Population Membrane Permeable-Phenotype (%): 1%
  Population Mitochondria Different-Phenotype (%): 1%
  Population Mitotic Cells (%): 45%
  Population Normal (%): 94%
  Population Pyknosed Nuclei (%): 14%
  Population Tubulin-Different-Phenotype (%): 35%
  Total Cell Count: 158
[10]
  Population Apoptotic (%): 70%
  Population Fragmented Nuclei (%): 25%
  Population Healthy Nuclei (%): 66%
  Population Hoechst High Intensity Objects (%): 0%
  Population Membrane Permeable-Phenotype (%): 4%
  Population Mitochondria Different-Phenotype (%): 4%
  Population Mitotic Cells (%): 30%
  Population Normal (%): 99%
  Population Pyknosed Nuclei (%): 7%
  Population Tubulin-Different-Phenotype (%): 37%
  Total Cell Count: 137
[11]
  Population Apoptotic (%): 85%
  Population Fragmented Nuclei (%): 31%
  Population Healthy Nuclei (%): 32%
  Population Hoechst High Intensity Objects (%): 2%
  Population Membrane Permeable-Phenotype (%): 0%
  Population Mitochondria Different-Phenotype (%): 9%
  Population Mitotic Cells (%): 14%
  Population Normal (%): 97%
  Population Pyknosed Nuclei (%): 35%
  Population Tubulin-Different-Phenotype (%): 38%
  Total Cell Count: 137
[12]
  Population Apoptotic (%): 78%
  Population Fragmented Nuclei (%): 34%
  Population Healthy Nuclei (%): 41%
  Population Membrane Permeable-Phenotype (%): 1%
  Population Mitochondria Different-Phenotype (%): 7%
  Population Mitotic Cells (%): 21%
  Population Pyknosed Nuclei (%): 24%
  Population Tubulin-Different-Phenotype (%): 65%
